Legend:
Staphylococcus aureus [1] = test: Antimicrobial activity against methicillin-resistant Staphylococcus aureus OC 8525 infected in SKH1 mouse assessed as log change in bacterial colony forming unit per gram of skin tissue at 25 mg/kg/day, sc (reference value: 0.8 deltalog CFU); assay type: functional; conditions: route subcutaneous
[2] = fT>MIC in Staphylococcus aureus Smith OC 4172 infected sc dosed SKH1 mouse at 50 mg/kg, sc administered twice at 1 and 3 hrs after infection; assay type: functional; conditions: route subcutaneous
[3] = fT>MIC in Pseudomonas aeruginosa OC 4354 infected sc dosed SKH1 mouse administered in 24 hrs dosing interval; assay type: functional
Outline: (§1)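 Plasma levels came from female hairless SKH1 mice given single s.c. doses at the nape 24 h after flank s.c. infection with Cytodex beads. S. aureus work used immunocompetent mice. P. aeruginosa work used mice made neutropenic with cyclophosphamide i.p., 150 mg/kg at day −5 and 100 mg/kg at day −1. Drug assayed by HPLC with diode-array detection. Noncompartmental analysis.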

[4] = Tmax in immunocompetent SKH1 mouse plasma at 50 mg/kg, sc; assay type: ADME, organism-based; parameters: dose 50 mg/kg, route subcutaneous
Outline: (§2)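 Female SKH1 hairless mice, immunocompetent or cyclophosphamide-neutropenic, infected s.c. with MRSA OC 8525 or P. aeruginosa OC 4354 on the Cytodex beads (left flank), sterile beads on the right. Single dose 24 h later: s.c. at the nape, or linezolid 50 mg/kg oral. Plasma and skin (DMSO homogenate) sampled over time, HPLC with diode array.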

Staphylococcus aureus [5] = test: Antimicrobial activity against methicillin-susceptible Staphylococcus aureus Smith OC 4172 infected in SKH1 mouse assessed as log change in bacterial colony forming unit per gram of skin tissue at 25 mg/kg/day, sc (reference value: 1.6 deltalog CFU); assay type: functional; conditions: route subcutaneous
Outline: (§3)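 Female hairless immunocompetent SKH1 mice were anaesthetised and injected s.c. with 0.2 ml Cytodex bead inoculum (0.1% vol/vol beads in BHI; 6.7–7.0 log10 CFU/mouse): MSSA OC 4172 in the left flank, MRSA OC 8525 in the right. Drug was given at 1, 3, 25 and 27 h post-infection. At 48 h, flank lesions were excised, weighed and homogenised in saline, then plated on TSA (18 h, 37°C). The value is Δlog CFU/g versus the inoculum, from 5 mice/dose, run twice and pooled.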

Staphylococcus aureus [6] = test: Antimicrobial activity against methicillin-resistant Staphylococcus aureus OC 8525 infected in SKH1 mouse assessed as log change in bacterial colony forming unit per gram of skin tissue at 6.2 mg/kg/day, sc (reference value: 0.8 deltalog CFU); assay type: functional; conditions: route subcutaneous; outline: as §3
[7] = fT>MIC in Staphylococcus aureus OC 8525 infected sc dosed SKH1 mouse administered in 24 hrs dosing interval; assay type: functional; outline: as §1
Staphylococcus aureus [8] = test: Antimicrobial activity against methicillin-resistant Staphylococcus aureus OC 8525 infected in SKH1 mouse assessed as log change in bacterial colony forming unit per gram of skin tissue at 100 mg/kg/day, sc (reference value: 0.8 deltalog CFU); assay type: functional; conditions: route subcutaneous; outline: as §3
Staphylococcus aureus [9] = test: Antimicrobial activity against methicillin-susceptible Staphylococcus aureus Smith OC 4172 infected in SKH1 mouse assessed as log change in bacterial colony forming unit per gram of skin tissue at 100 mg/kg/day, sc (reference value: 1.6 deltalog CFU); assay type: functional; conditions: route subcutaneous
Staphylococcus aureus [10] = test: Antimicrobial activity against methicillin-susceptible Staphylococcus aureus Smith OC 4172 infected in SKH1 mouse assessed as log change in bacterial colony forming unit per gram of skin tissue at 6.2 mg/kg/day, sc (reference value: 1.6 deltalog CFU); assay type: functional; conditions: route subcutaneous
[11] = fT>MIC in Staphylococcus aureus OC 8525 infected sc dosed SKH1 mouse at 50 mg/kg, sc administered twice at 1 and 3 hrs after infection; assay type: functional; conditions: route subcutaneous
Staphylococcus aureus [12] = test: Antimicrobial activity against methicillin-susceptible Staphylococcus aureus OC 4172 assessed as inhibition of growth by broth microdilution method; assay type: functional
Staphylococcus aureus [13] = test: Antimicrobial activity against methicillin-resistant Staphylococcus aureus OC 8525 infected in SKH1 mouse assessed as log change in bacterial colony forming unit per gram of skin tissue at 1.6 mg/kg/day, sc (reference value: 0.8 deltalog CFU); assay type: functional; conditions: route subcutaneous; outline: as §3
[14] = Protein binding in mouse plasma; assay type: ADME, cell-free; conditions: read-out: PPB (converted)
[15] = fT>MIC in Pseudomonas aeruginosa OC 4354 infected sc dosed SKH1 mouse at 50 mg/kg, sc administered twice at 1 and 3 hrs after infection; assay type: functional; conditions: route subcutaneous
Staphylococcus aureus [16] = test: Antimicrobial activity against methicillin-susceptible Staphylococcus aureus Smith OC 4172 infected in SKH1 mouse assessed as log change in bacterial colony forming unit per gram of skin tissue at 1.6 mg/kg/day, sc (reference value: 1.6 deltalog CFU); assay type: functional; conditions: route subcutaneous
Plasma [17] = test: fCmax in immunocompetent SKH1 mouse plasma at 50 mg/kg, sc; assay type: ADME, organism-based; parameters: dose 50 mg/kg, route subcutaneous; conditions: in vivo; outline: as §2
[18] = fT>MIC in Pseudomonas aeruginosa OC 4351 infected sc dosed SKH1 mouse administered in 24 hrs dosing interval; assay type: functional
Plasma [19] = test: fAUC (0-infinity) in immunocompetent SKH1 mouse plasma at 50 mg/kg, sc; assay type: ADME, organism-based; parameters: dose 50 mg/kg, route subcutaneous; conditions: in vivo; outline: as §2
[20] = fT>MIC in Pseudomonas aeruginosa OC 4351 infected sc dosed SKH1 mouse at 50 mg/kg, sc administered twice at 1 and 3 hrs after infection; assay type: functional; conditions: route subcutaneous
[21] = fT>MIC in Staphylococcus aureus OC 4172 infected sc dosed SKH1 mouse administered in 24 hrs dosing interval; assay type: functional; outline: as §1
Staphylococcus aureus [22] = test: Antimicrobial activity against methicillin-resistant Staphylococcus aureus OC 8525 assessed as inhibition of growth by broth microdilution method; assay type: functional

Cc1nnc(SCC2=C(C(=O)O)N3C(=O)[C@@H](NC(=O)Cn4cnnn4)[C@H]3SC2)s1 [CEFAZOLIN]
deltalog10CFU (Staphylococcus aureus [1]): -1.3 | fT>MIC [2]: 2.4 h | fT>MIC [3]: 3.3% | Tmax [4]: 7.5 min | deltalog10CFU (Staphylococcus aureus [5]): -2 | deltalog10CFU (Staphylococcus aureus [6]): -1.2 | fT>MIC [7]: 1.3% | deltalog10CFU (Staphylococcus aureus [8]): -0.3 | deltalog10CFU (Staphylococcus aureus [9]): -1.7 | deltalog10CFU (Staphylococcus aureus [10]): 1.6 | fT>MIC [11]: 0.3 h | MIC (Staphylococcus aureus [12]): 0.5 µg/mL | deltalog10CFU (Staphylococcus aureus [13]): 0.6 | fraction unbound [14]: 0.19 | fT>MIC [15]: 0.8 h | deltalog10CFU (Staphylococcus aureus [16]): -0.6 | fCmax (Plasma [17]): 19 µg/mL | fT>MIC [18]: 6.4% | fAUC (Plasma [19]): 565 µg·min/mL | fT>MIC [20]: 1.5 h | fT>MIC [21]: 10.2% | MIC (Staphylococcus aureus [22]): 16 µg/mL

Source: ChEMBL document CHEMBL1212762, “In vivo activity of ceftobiprole in murine skin infections due to Staphylococcus aureus and Pseudomonas aeruginosa” (Antimicrob Agents Chemother, 2010)
